In brackets after ≈: the same amount, converted by molar mass.
Legend:
[1] = tested on: HCT-116; test: G1 cell cycle arrest (fold increase over control) in HCT116 cells at IC50; format: functional, Homo sapiens
Method in brief: (§1)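 HCT-116 cells exposed to compound for 24 h, then analysed by flow cytometry; G1 arrest expressed as fold increase of G1 population over untreated control.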

[2] = target: Cyclin-dependent kinase 2/cyclin E (Homo sapiens, UniProt P24941); test: Inhibition of Cyclin E-cyclin-dependent kinase 2 mediated RbING-phosphorylation; format: protein-complex assay
Method in brief: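 Cyclin E/CDK2 enzyme assay following substrate phosphorylation, with Rb^ING as substrate; staurosporine run as standard; IC50 reported.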

[3] = tested on: HCT-116; test: Antiproliferative activity against HCT116 (human colon carcinoma) cell line.; format: functional, cell-based
[4] = target: cAMP-dependent protein kinase (PKA) (Homo sapiens, UniProt P22694+P17612+P22612); test: Inhibition of protein kinase A mediated histone phosphorylation; format: protein assay
Method in brief: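 PKA enzyme assay measuring phosphorylation of histone substrate; staurosporine used as standard; IC50 reported.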

[5] = tested on: HCT-116; test: G1 cell cycle arrest (fold increase over control) in HCT116 cells at 3*IC50; format: functional, Homo sapiens; method in brief: as §1
[6] = Solubility measured in 10% solution in EtOH.; format: physicochemical; settings: read-out: S
Method in brief: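 Solubility determined in 10% solutol in ethanol.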

[7] = target: Cyclin-dependent kinase 4 (Homo sapiens) (UniProt P11802); test: Inhibition of CDK4-specific Rb-S780 phosphorylation of HCT116 cells at 2xIC50 for 24 hr; format: functional, cell-based; settings: HCT-116
Sequence of Cyclin-dependent kinase 4 (Homo sapiens) (P11802 whole entry): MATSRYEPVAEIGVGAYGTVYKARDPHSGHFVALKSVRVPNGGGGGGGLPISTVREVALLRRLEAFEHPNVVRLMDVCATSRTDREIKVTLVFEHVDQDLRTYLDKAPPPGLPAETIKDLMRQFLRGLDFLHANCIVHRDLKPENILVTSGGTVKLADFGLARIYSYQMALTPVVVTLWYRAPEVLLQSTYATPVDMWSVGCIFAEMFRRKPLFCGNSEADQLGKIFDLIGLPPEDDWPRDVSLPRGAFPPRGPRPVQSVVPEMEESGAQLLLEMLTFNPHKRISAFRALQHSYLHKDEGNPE
Method in brief: (§2)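 HCT-116 colon carcinoma cells treated 24 h with compound at 1× and 2× its antiproliferation IC50; Rb phosphorylation at Ser780 measured by Western blot with phospho-specific antibody; value expressed as % pRb inhibition.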

[8] = target: T1, Cyclin-dependent kinase 4/cyclin D1 (Homo sapiens, UniProt P11802); test: Inhibition of Cyclin D1-cyclin-dependent kinase 4.; format: protein-complex assay
T1 sequence (P11802 whole entry): as above
T1 sequence (P24385 whole entry, further chain): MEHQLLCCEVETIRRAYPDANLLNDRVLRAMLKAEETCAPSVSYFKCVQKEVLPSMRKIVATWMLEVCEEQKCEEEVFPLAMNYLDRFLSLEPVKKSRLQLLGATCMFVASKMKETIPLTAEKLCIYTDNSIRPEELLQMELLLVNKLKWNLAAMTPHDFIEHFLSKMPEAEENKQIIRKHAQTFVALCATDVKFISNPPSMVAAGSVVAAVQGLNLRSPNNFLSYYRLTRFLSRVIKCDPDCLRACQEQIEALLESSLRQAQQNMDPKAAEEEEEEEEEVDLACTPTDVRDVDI
Method in brief: (§3)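 Cyclin D1/CDK4 enzyme inhibition determined by measuring phosphorylation of Rb protein; staurosporine included as standard; IC50 derived.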

[9] = target: Cyclin-dependent kinase 4 (Homo sapiens) (UniProt P11802); test: Inhibition of CDK4-specific Rb-S780 phosphorylation of HCT116 cells at 1xIC50 for 24 hr; format: functional, cell-based; settings: HCT-116; method in brief: as §2
[10] = tested on: NCI-H460; test: Antiproliferative activity against NCIH-460 (human lung) cell line.; format: functional, cell-based
[11] = target: T1, Cyclin-dependent kinase 4/cyclin D1; test: Inhibition of Cyclin D1-cyclin-dependent kinase 4 mediated Rb21-phosphorylation; format: protein-complex assay; settings: in the assay text read “RbING-phosphorylation” for “Rb21-phosphorylation”; method in brief: as §3

| Structure (SMILES) | IC50 [2] [nM] | IC50 [3] [nM] | IC50 [4] [nM] | solubility [6] [µg/mL] | inhibition [7] [%] | IC50 [8] [nM] | inhibition [9] [%] | IC50 [10] [nM] | IC50 [11] [nM] | Fold increase [1] | Fold increase [5] |
| --- | --- | --- | --- | --- | --- | --- | --- | --- | --- | --- | --- |
| O=C1NC(=O)c2c1c1c3ccccc3[nH]c1c1c2c2cccc3c2n1C(CO)CC3 (stereo not given) | 219 | 920 | 858 | 570 (≈ 1440 µM) | 65 | 18 | 53 | 820 | – | 1.32 | 1.51 |
| O=C1NC(=O)c2c1c1c3ccccc3[nH]c1c1c2c2cccc3c2n1CC(CO)C3 (stereo not given) | 217 | 910 | > 2000 | 120 (≈ 303 µM) | 55 | 71 | 21 | 960 | – | 2.04 | 1.95 |
| O=C1NC(=O)c2c1c1c3ccccc3[nH]c1c1c2c2cccc3c2n1CC(CO)CC3 (stereo not given) | – | 540 | – | 1070 (≈ 2610 µM) | 85 | 126 | 71 | 330 | – | 1.8 | 1.9 |
| NC(=O)[C@@H]1CCCN1CC1Cc2cccc3c(C4=C(c5c[nH]c6cc(F)ccc56)C(=O)NC4=O)cn(c23)C1 (stereo not given in full) | – | > 10000 | – | – | – | – | – | > 10000 | > 2000 | – | – |
| CNCC1Cc2cccc3c(C4=C(c5c[nH]c6cc(F)ccc56)C(=O)NC4=O)cn(c23)C1.Cl (stereo not given) | – | 1730 | 383 | – | – | 8 | – | 5150 | – | – | – |
| O=C1NC(=O)c2c1c1c3ccc(Br)cc3[nH]c1c1c2c2cccc3c2n1CC(CO)C3 (stereo not given) | > 2000 | 500 | > 2000 | 830 (≈ 1750 µM) | 74 | 10 | 56 | 360 | – | 1.6 | – |
| O=C1NC(=O)c2c1c1c3ccc(F)cc3[nH]c1c1c2c2cccc3c2n1C(CO)CC3 (stereo not given) | 79 | 820 | 3020 | 620 (≈ 1500 µM) | – | 2 | – | 260 | – | 1.7 | 2.12 |
| O=C1NC(=O)c2c1c1c3ccccc3ccc1c1c2c2cccc3c2n1CCC3CO (stereo not given) | – | 1250 | > 2000 | – | – | 210 | – | 1720 | – | 1.2 | 1.3 |
| COC(=O)CC(NCC1Cc2cccc3c(C4=C(c5c[nH]c6cc(F)ccc56)C(=O)NC4=O)cn(c23)C1)C(=O)OC (stereo not given) | – | > 10000 | – | – | – | 671 | – | > 10000 | – | – | – |

The next lines start with results.

| IC50 [2] [nM] | IC50 [3] [nM] | IC50 [4] [nM] | solubility [6] [µg/mL] | inhibition [7] [%] | IC50 [8] [nM] | inhibition [9] [%] | IC50 [10] [nM] | IC50 [11] [nM] | Structure (SMILES) | Fold increase [1] | Fold increase [5] |
| --- | --- | --- | --- | --- | --- | --- | --- | --- | --- | --- | --- |
| 284 | 1830 | > 2000 | 490 (≈ 1150 µM) | 77 | 15 | 69 | 1960 | – | COc1ccc2c(c1)[nH]c1c2c2c(c3c4cccc5c4n(c13)CC(CO)C5)C(=O)NC2=O (stereo not given) | 1.8 | 2 |
| 650 | 680 | – | – | – | 84 | – | 210 | – | Cn1ccc2ccc3c(c4c(c5c6cccc7c6n(c35)CC(CO)C7)C(=O)NC4=O)c21 (stereo not given) | 1.13 | 2.25 |
| – | 370 | > 2000 | – | 23 | 31 | 0 | 540 | – | O=C1NC(=O)c2c1c1c3ccccc3[nH]c1c1c2c2cccc3c2n1CCC3CO (stereo not given) | 1.17 | 1.44 |
| – | 1120 | > 2000 | 2780 (≈ 6840 µM) | – | 175 | – | 540 | – | O=C1NC(=O)c2c1c1c3ccccc3ccc1c1c2c2cccc3c2n1C(CO)CC3 (stereo not given) | 1.17 | 1.32 |
| 141 | 360 | > 2000 | 890 (≈ 2150 µM) | 53 | 22 | 25 | 430 | – | O=C1NC(=O)c2c1c1c3ccc(F)cc3[nH]c1c1c2c2cccc3c2n1CC(CO)C3 (stereo not given) | 1.67 | 2.32 |
| – | 770 | – | – | – | 898 | – | 4750 | – | CN(C)CC1Cc2cccc3c(C4=C(c5c[nH]c6ccccc56)C(=O)NC4=O)cn(c23)C1 (stereo not given) | 1 | 1.17 |
| – | 3270 | > 20000 | – | – | 64 | – | 5650 | – | O=C1NC(=O)C(c2cn3c4c(cccc24)CC(CCl)C3)=C1c1c[nH]c2cc(F)ccc12 (stereo not given) | – | – |
| – | 1250 | > 2000 | 4810 (≈ 10400 µM) | – | 23 | – | 690 | – | O=C1NC(=O)c2c1c1c3ccc(C(F)(F)F)cc3[nH]c1c1c2c2cccc3c2n1CC(CO)C3 (stereo not given) | 1.34 | 1.47 |
| > 2000 | 940 | > 2000 | – | – | 72 | – | 740 | – | O=C1NC(=O)c2c1c1c3ccccc3ccc1c1c2c2cccc3c2n1CC(CO)C3 (stereo not given) | 1.14 | 1.64 |

— ChEMBL document CHEMBL1149211, “Synthesis of 1,7-annulated indoles and their applications in the studies of cyclin dependent kinase inhibitors” (Bioorg Med Chem Lett, 2004)
